Compound activity (PubChem)
OXTR ag: human OXTR agonists, primary screen, fluorescence, CHO-OTR cells, Fluo-8 calcium; AID 2435, 2010; Fluo-8 calcium fluorescence; normalized: DMSO 0%, oxytocin 100%; 320,000 tested, 0.32% active; activation, % at 3 µM;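 active = activation above the mean of all tested compounds plus 3 SD, cutoff set per screening run, cut at about 20% in these data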;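 note: peak over basal fluorescence ratio from a 100 s FLIPR kinetic read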
Target sequence (P30559 whole entry, looked up): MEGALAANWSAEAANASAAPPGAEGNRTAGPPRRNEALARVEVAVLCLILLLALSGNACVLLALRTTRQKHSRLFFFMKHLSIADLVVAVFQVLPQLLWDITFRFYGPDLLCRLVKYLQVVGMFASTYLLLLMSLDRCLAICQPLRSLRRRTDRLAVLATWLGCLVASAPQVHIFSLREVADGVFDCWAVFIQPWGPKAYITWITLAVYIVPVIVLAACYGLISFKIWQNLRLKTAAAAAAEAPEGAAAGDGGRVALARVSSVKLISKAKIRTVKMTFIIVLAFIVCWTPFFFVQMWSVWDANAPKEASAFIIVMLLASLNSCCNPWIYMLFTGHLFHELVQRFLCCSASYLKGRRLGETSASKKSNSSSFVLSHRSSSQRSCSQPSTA
V1R ag counter: agonists of human V1a receptor, primary screen, counter-screen for OXTR agonist project, fluorescence, CHO-V1R cells; Vasopressin V1a receptor (Homo sapiens), P37288; Fluo-8 calcium fluorescence, agonist mode; 0% DMSO, 100% 3 nM vasopressin; activation, % at 3 µM; 320,000 tested, 0.25% active;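 active = activation above the mean activation of all tested compounds plus 3 SD, per screening run, cut at about 20% in these data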;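 note: signal is peak over basal fluorescence ratio across a 100 second FLIPR read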
TAAR1 antag: human TAAR1 antagonists, primary screen, Fluo-8 calcium fluorescence, CHO RD-HGA16 cells. Trace amine-associated receptor 1 (Homo sapiens), Q96RJ0. antagonist. inhibition, % at 3 µM. 360,000 tested, 1.5% active. AID 624466, 2012;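 active = inhibition above a per-plate cutoff, the mean inhibition of test compounds on that plate plus 3 SD, cut at about 49% in these data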;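 note: 0% = DMSO plus EC80 beta-PEA response and 100% = DMSO alone without agonist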
Target sequence (Q96RJ0 whole entry, looked up): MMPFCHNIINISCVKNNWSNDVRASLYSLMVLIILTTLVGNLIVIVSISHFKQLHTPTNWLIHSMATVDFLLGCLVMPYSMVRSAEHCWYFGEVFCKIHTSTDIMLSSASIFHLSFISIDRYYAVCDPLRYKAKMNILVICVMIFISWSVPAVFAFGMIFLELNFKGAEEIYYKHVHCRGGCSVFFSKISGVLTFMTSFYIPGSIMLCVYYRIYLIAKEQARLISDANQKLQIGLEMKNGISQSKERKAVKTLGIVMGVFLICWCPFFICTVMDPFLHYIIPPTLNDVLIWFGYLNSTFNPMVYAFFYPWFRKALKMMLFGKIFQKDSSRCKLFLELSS
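Assay system: CHO-derived RD-HGA16 cells stably expressing human TAAR1 plus Gα16. Timing: 140 s kinetic read after compound, 140 s after agonist. Technique: kinetic Fluo-8 calcium fluorescence measurement. Measure: % inhibition of agonist calcium response.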
OXTR potentiate: human OXTR potentiators, primary screen, fluorescence, CHO-OTR cells, Fluo-8 calcium; activation, % at 3 µM; Oxytocin receptor (Homo sapiens), P30559; 320,000 tested, 0.061% active; AID 2445, 2010; Fluo-8 calcium fluorescence, potentiator mode; 0% = oxytocin EC15, 100% = EC100;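 active = activation above that plate's cutoff, the mean activation of tested compounds plus 3 SD, cut at about 6.6% in these data, passing the limit was not always enough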;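 note: 100% uses oxytocin at 75 nM as the full agonist control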
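Replication – single well per compound, singlicate · Assay system – CHO cell line stably expressing human OTR · Timing – 6 min pre-incubation, 100 s read · Measure – normalized max/min fluorescence ratio, % activation · Doses – 3.0 µM, one dose · Detection – Fluo-8 calcium dye fluorescence · Probe or stimulus – oxytocin near EC15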
TAAR1 ag: human TAAR1 agonists, primary screen, Fluo-8 calcium fluorescence, CHO RD-HGA16 cells; Trace amine-associated receptor 1 (Homo sapiens), Q96RJ0; 360,000 tested, 0.99% active; vehicle wells 0%, saturating PEA agonist 100%; activation, % at 3 µM;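 active = activation above the mean activation of all test compounds in the run plus 3 SD, cut at about 38% in these data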
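Repeats: no replicates (n 1) | Material: CHO-derived RD-HGA16 cells with stable Gα16 and human TAAR1 | Technique: Kinetic Fluo-8 calcium fluorescence | Schedule: 17-24 h seeding, 75 min 37 °C dye, 30 min RT | Evaluation: % activation from peak over basal fluorescence ratio, DMSO-to-PEA scaled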
TAAR1 ag confirm: human TAAR1 agonists, retest of hits, confirmation, Fluo-8 calcium fluorescence, CHO RD-HGA16 cells | shares compounds with TAAR1 ag | scaled: DMSO 0%, maximal phenethylamine 100% | activation, % at 3 µM | 2,400 tested, 82% active | AID 651783, 2012;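 active = activation above a cutoff set at the run's mean compound activation plus 3 SD, cut at about 39% in these data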
Ga16 nonsel ag: nonselective calcium mobilization agonists, CHO-Ga16 cells, counter-screen for hTAAR1 agonist project, cell-based, fluorescence, CHO-Ga16 parental line | shares compounds with TAAR1 ag | Fluo-8 calcium fluorescence; normalized to maximal ATP response, DMSO zero | activation, % at 3 µM | 2,400 tested, 50% active;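 active = activation above the run cutoff, the mean activation over all tested wells plus 3 SD, cut at about 12% in these data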;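 note: 0% = DMSO wells and 100% = maximal ATP response on the peak over basal ratio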
TAAR1 desens: TAAR1 desensitization by agonist hits, confirmation, counter-screen for TAAR1 agonist project, cell-based, fluorescence, tachyphylaxis. shares compounds with TAAR1 ag. CHO RD-HGA16 hTAAR1, Fluo-8 calcium, beta-PEA response inhibition. inhibition, % at 3 µM. 2,400 tested, 46% active;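 active = inhibition above the run cutoff, the mean inhibition of all test compounds plus 3 SD, cut at about 49% in these data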;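 note: beta-PEA stimulus applied at its EC80; loss of beta-PEA calcium signal after compound pretreatment read as receptor desensitization; 0% = DMSO with beta-PEA at EC80 and 100% = DMSO alone without agonist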
Ga16 nonsel ant: inhibition of ATP-evoked calcium response in CHO-Ga16 cells, counter-screen for TAAR1 agonist project, cell-based, fluorescence; shares compounds with TAAR1 ag; CHO-Ga16 ATP-induced calcium, Fluo-8 fluorescence; inhibition, % at 3 µM; 2,400 tested, 39% active;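 active = inhibition above the plate's mean compound inhibition plus 3 SD, computed per plate, cut at about 22% in these data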;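 note: 0% = EC80 ATP with DMSO and 100% = DMSO wells without ATP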
Numbers without * were called inactive. Rows were chosen to be rich in hits. Some 2.3% of all compounds tested hit in one or more screens of this group.

COc1ccc(C(=O)NCCc2cnc[nH]2)cc1OC was read as OXTR ag 0.8, V1R ag counter 1.0, TAAR1 antag 0.8, OXTR potentiate -1.2 and TAAR1 ag 15.0.
`COc1ccccc1CNc1nc(NCc2ccc3occc3c2)c2sccc2n1` gave TAAR1 antag 19.6 and TAAR1 ag 6.0.
For CC(C)(C)C(=O)NC(=S)NNC(=O)c1ccc(Cl)cc1Cl the results were OXTR ag 98.1*, V1R ag counter 121.9*, TAAR1 antag 104.2*, OXTR potentiate -26.2, TAAR1 ag 201.9*, TAAR1 ag confirm 144.3*, Ga16 nonsel ag 114.7*, TAAR1 desens 106.7* and Ga16 nonsel ant 92.3*.
Screening O=S1(=O)N[C@H](Cc2ccccc2)COc2cccc(F)c21 returned TAAR1 antag 4.7 and TAAR1 ag -1.0.
O=C(C(=O)N1CCN(C(=O)Cc2ccccc2)CC1)c1cccc(C(F)(F)F)c1 was read as TAAR1 antag -38.1 and TAAR1 ag 4.8.
For O=C(C(=O)N1CCC(CNS(=O)(=O)c2ccc(F)cc2)CC1)c1cc2ccccc2o1 the results were TAAR1 antag 10.5 and TAAR1 ag 1.9.
For O=C(Nc1ccccc1)c1cc(C2CCCCN2C(=O)CCc2ccccc2)on1 (centres undefined) the results were TAAR1 antag 2.9 and TAAR1 ag 5.7.
O=C(c1cccnc1)N1CCc2ccccc2C1 was read as OXTR ag 0.5, V1R ag counter 0.0, TAAR1 antag -5.7, OXTR potentiate -2.5, TAAR1 ag 59.4*, TAAR1 ag confirm 40.3*, Ga16 nonsel ag 1.9, TAAR1 desens 3.1 and Ga16 nonsel ant 7.8.
Cc1cc(C)nc(N2CCCC(C(=O)NCCc3ccccc3F)C2)n1 (centres undefined) was read as OXTR ag -1.4, V1R ag counter -0.6, TAAR1 antag 8.0, OXTR potentiate -1.8, TAAR1 ag 44.7*, TAAR1 ag confirm 75.7*, Ga16 nonsel ag 2.3, TAAR1 desens 37.8 and Ga16 nonsel ant 11.5.
`O=C(CNCC1CCCCC1)Nc1ccc(OC(F)(F)F)cc1` gave OXTR ag 5.5, V1R ag counter 1.3, TAAR1 antag 41.1, OXTR potentiate -4.7, TAAR1 ag 74.1*, TAAR1 ag confirm 76.4*, Ga16 nonsel ag 50.7*, TAAR1 desens 49.2* and Ga16 nonsel ant 32.5*.
For O=C(NCc1ccc(F)cc1)C(=O)NCC1OCCN1S(=O)(=O)c1cc(F)ccc1F (centres undefined) the results were TAAR1 antag 6.4 and TAAR1 ag 0.1.
For Cc1cc(/C=C(\C#N)C(=O)Nc2ccc(F)cc2)c(C)n1-c1ccc(N2CCOCC2)c([N+](=O)[O-])c1 the results were OXTR ag 0.8, V1R ag counter 0.1, TAAR1 antag 20.6, OXTR potentiate -6.8, TAAR1 ag 68.8*, TAAR1 ag confirm 24.1, Ga16 nonsel ag 9.7, TAAR1 desens 30.9 and Ga16 nonsel ant 28.1*.
`N#C/C(=C/c1cn[nH]c1-c1cccc(Br)c1)C(=O)O` gave OXTR ag -0.5, V1R ag counter -1.4, TAAR1 antag -1.5, OXTR potentiate 0.9, TAAR1 ag 70.8*, TAAR1 ag confirm 111.7*, Ga16 nonsel ag 51.7*, TAAR1 desens 24.6 and Ga16 nonsel ant 3.5.
`S=c1nc(NCCc2ccccc2Cl)c2ccccc2[nH]1` gave TAAR1 antag 45.4, TAAR1 ag 51.6*, TAAR1 ag confirm 33.4, Ga16 nonsel ag 11.2, TAAR1 desens 20.1 and Ga16 nonsel ant 22.3*.
OC(c1ccccc1)(c1ccccc1)C1CCN(CCCOc2cc(F)cc(F)c2)CC1 was read as TAAR1 antag 33.4, TAAR1 ag 48.8*, TAAR1 ag confirm 35.2, Ga16 nonsel ag 32.4*, TAAR1 desens 49.5* and Ga16 nonsel ant 46.0*.
`COc1ccccc1N1CCN(C(=O)c2cccc3c(=O)c(C)c(-c4ccccc4)oc23)CC1` gave OXTR ag 15.1, V1R ag counter 18.8, TAAR1 antag 60.2*, OXTR potentiate -22.0, TAAR1 ag 70.0*, TAAR1 ag confirm 68.7*, Ga16 nonsel ag 37.1*, TAAR1 desens 48.0 and Ga16 nonsel ant 33.0*.
CCC(C(=O)NCc1ccccc1)n1c(C2CCN(C(C)=O)CC2)nc2ccccc21 (centres undefined) was read as TAAR1 antag 5.3 and TAAR1 ag -0.1.
Screening CCN(CC)c1ccc(C=C2SC(=S)NC2=O)cc1 returned TAAR1 antag 105.3*, TAAR1 ag 120.3*, TAAR1 ag confirm 97.1*, Ga16 nonsel ag 104.0*, TAAR1 desens 100.8* and Ga16 nonsel ant 97.6*.
Screening N#CCCN(Cc1ccccc1)C(C(=O)NC1CCCCC1)C1CC1 (centres undefined) returned TAAR1 antag -8.9 and TAAR1 ag 1.3.
